The values that follow come from ChEMBL document CHEMBL3875197, “Design, synthesis and pharmacological evaluation of 4-hydroxyphenylglycine and 4-hydroxyphenylglycinol derivatives as GPR88 agonists” (Bioorg Med Chem, 2017).

Assay [1] has as its target T1, G protein-coupled receptor 88 (Homo sapiens, UniProt Q9GZN0). As to the kind of experiment: Agonist activity at PPLS-HA-tagged-GPR88 (unknown origin) expressed in CHO cells assessed as inhibition of forskolin-stimulated cAMP production at 1 uM measured after 30 mins by TR-FRET assay. It is filed as functional, cell-based. The method in brief: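 Stable PPLS-HA-GPR88 CHO cells lifted with versene, 4,000 cells/well in HBSS with 5 mM HEPES, 0.1% BSA and 0.5 mM IBMX (pH 7.4). Single 1 μM test compound plus forskolin (300 nM at 4× final), 30 min at RT. Eu-cAMP tracer and ULight-anti-cAMP added, TR-FRET read (ex 337 nm) after 1 h at RT. Activity expressed as percentage of reference-agonist TR-FRET signal.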

Assay [2] addresses T1, G protein-coupled receptor 88. As to the kind of experiment: Agonist activity at PPLS-HA-tagged-GPR88 (unknown origin) expressed in CHO cells assessed as inhibition of forskolin-stimulated cAMP production measured after 30 mins by TR-FRET assay. It is filed as functional, cell-based.

The source made the active and inactive calls. The rule behind the calls is not given here. Some results are limits rather than exact numbers.

T1 sequence (Q9GZN0 whole entry): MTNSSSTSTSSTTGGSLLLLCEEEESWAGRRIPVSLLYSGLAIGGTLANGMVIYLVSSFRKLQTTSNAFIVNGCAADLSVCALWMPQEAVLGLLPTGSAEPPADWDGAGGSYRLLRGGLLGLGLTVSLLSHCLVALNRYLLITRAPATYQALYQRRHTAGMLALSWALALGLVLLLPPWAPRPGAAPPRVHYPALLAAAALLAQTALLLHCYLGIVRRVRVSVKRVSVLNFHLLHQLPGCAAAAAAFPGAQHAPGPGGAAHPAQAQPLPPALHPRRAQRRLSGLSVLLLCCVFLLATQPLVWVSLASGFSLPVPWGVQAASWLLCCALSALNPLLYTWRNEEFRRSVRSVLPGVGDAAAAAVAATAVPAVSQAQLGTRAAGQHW

Regarding `CCCC(C)COc1ccc([C@@H](NC(=O)[C@H](C)c2ccccc2)C(=O)OC)cc1` (stereo not given in full), the agonist activity call in assay [1] is “Active”.
For the compound `CCCC(C)COc1ccc([C@@H](NC(=O)Cc2ccc(C)cc2)C(=O)OC)cc1` (stereo not given in full), in assay [2], the EC50 was determined as 3.7 µM.
Take `CCCC(C)COc1ccc([C@H](CN=[N+]=[N-])NC(=O)[C@@H](C)c2ccccc2)cc1` (stereo not given in full): the concentration for a half-maximal effect (EC50) in assay [2] was 0.134 µM.
Take `CCCC(C)COc1ccc([C@@H](NC(=O)[C@@H](C)c2ccccc2)C(=O)OC)cc1` (stereo not given in full): in assay [1], the agonist activity call was “Active”. In addition, in assay [2], the EC50 is 0.538 µM.
For `CCCC(C)COc1ccc([C@@H](NC(=O)[C@@H](C)c2ccccc2)C(=O)O)cc1` (stereo not given in full), the EC50 in assay [2] was over 10 µM.
For `CCCC(C)COc1ccc([C@@H](NC(=O)C(C)C2CCCCC2)C(=O)OC)cc1` (mixture of isomers), in assay [2], the EC50 is over 10 µM.
Take `CCCC(C)COc1ccc([C@@H](NC(=O)Cc2ccc(C#N)cc2)C(=O)OC)cc1` (stereo not given in full): in assay [2], the EC50 was over 10 µM.
On the same count and under the same terms, the figure for `CCCC(C)COc1ccc([C@@H](NC(=O)Cc2cccc(F)c2)C(=O)OC)cc1` (stereo not given in full) is 3.91 µM.
As for `CCCC(C)COc1ccc([C@@H](NC(=O)[C@@H](CC)c2ccccc2)C(=O)OC)cc1` (stereo not given in full), in assay [1], the agonist activity call is “Active”. In addition, the EC50 in assay [2] was found to be 0.583 µM.
As to `CCCC(C)COc1ccc([C@@H](NC(=O)Cc2ccc(OC)cc2)C(=O)OC)cc1` (stereo not given in full), in assay [2], the EC50 came to 9.57 µM.
Still for that read-out and setting: in the case of `CCCC(C)COc1ccc([C@H](CO)NC(=O)Cc2ccccc2)cc1` (stereo not given in full) it was 0.487 µM; in that of `CCCC(C)COc1ccc([C@@H](NC(=O)Cc2ccccc2F)C(=O)OC)cc1` (stereo not given in full), 7.87 µM.
Still for that read-out and setting: in the case of `CCCC(C)COc1ccc([C@H](CO)NC(=O)CCCc2ccccc2)cc1` (stereo not given in full) it was 1.44 µM; in that of `CCCC(C)COc1ccc([C@@H](NC(=O)Cc2ccc(F)cc2)C(=O)OC)cc1` (stereo not given in full), 5.86 µM; in that of `CCCC(C)COc1ccc([C@H](CO)NC(=O)[C@@H](CC)c2ccccc2)cc1` (stereo not given in full), 0.145 µM.
With `CCCC(C)COc1ccc([C@@H](NC(=O)Cc2ccccc2)C(=O)OC)cc1` (stereo not given in full), the agonist activity call in assay [1] is “Active”. In addition, in assay [2], the half-maximal effective concentration (EC50) came to 2.63 µM.
For the compound `CCCC(C)COc1ccc([C@H](CO)NC(=O)CCc2ccccc2)cc1` (stereo not given in full), the EC50 in assay [2] stood at 0.345 µM.
